Test results as given in ChEMBL document CHEMBL1121584, “Soft drugs. 3. A new class of anticholinergic agents” (J Med Chem, 1980).

Columns and labels:
[1] = species on record: Cavia porcellus; assay: Anticholinergic activity was measured by the guinea pig ileum test.; assay type: functional; conditions: for Kb: Cavia porcellus, Ileum, read-out: pA2 (converted)
Summary of the method: (§1)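 Guinea pig whole ileum strips in McEwan's solution, gassed with O2/CO2 95:5, 37 °C organ bath, 1 g tension. Cumulative acetylcholine concentration-response curves were run to constancy, then repeated after 15–20 min equilibration with increasing antagonist concentrations. Mean curves gave dose ratios, from which competitive antagonism and pA2 were derived.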

[2] = The hydrolytic kinetics expressed as Kobs was measured at 7.4 pH at 37 degree C; assay type: ADME; conditions: pH 7.4
Summary of the method: (§2)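 Chemical hydrolysis in 0.5 M potassium phosphate, pH 7.4, 37 °C. Rate was followed by appearance of the acid product or loss of the quaternary salt. Where salt contained amine hydrochloride, initial concentration was taken from final acid after complete hydrolysis. Half-life was estimated from both where resolved.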

[3] = Half life period was measured at 7.4 pH from d[acid]/dt.; assay type: ADME; conditions: pH 7.4; summary of the method: as §2
[4] = species on record: Cavia porcellus; assay: Antihistamine activity was measured by the guinea pig ileum test; c = NA means no activity found at the doses used.; assay type: functional
Summary of the method: (§3)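 Guinea pig ileum strips, McEwan's solution, Carbogen, 37 °C, 1 g tension. Cumulative histamine concentration-response curves were recorded before and after 15–20 min equilibration with rising antagonist concentrations. pA2 came from dose ratios of mean curves.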

[5] = Cholinergic potency was expressed in terms of relative activity vs acetylcholine; NA means no activity found at the doses used.; assay type: functional
[6] = species on record: Cavia porcellus; assay: Anticholinergic activity was measured by the guinea pig ileum test; NA means no activity found at the doses used; assay type: functional; summary of the method: as §1
[7] = Half life period was measured at 7.4 pH from d[quant]/dt.; assay type: ADME; conditions: pH 7.4; summary of the method: as §2
[8] = species on record: Cavia porcellus; assay: Antihistamine activity was measured by the guinea pig ileum test.; assay type: functional; conditions: for Kb: Cavia porcellus, Ileum, read-out: pA2 (converted); summary of the method: as §3
[9] = species on record: Cavia porcellus; assay: Anticholinergic activity was measured by the guinea pig ileum test; c = NA means no activity found at the doses used.; assay type: functional; summary of the method: as §1
[10] = Cholinergic potency was expressed in terms of relative activity vs acetylcholine.; assay type: functional
[11] = species on record: Canis familiaris; assay: The hydrolytic kinetics expressed as Kobs was measured in dog plasma at 37 degree C; assay type: ADME, Canis lupus familiaris
Summary of the method: (§4)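 Fresh dog blood was centrifuged and the upper layer filtered through 0.8 and 0.2 µm membranes. 2 mL plasma samples with gentisic acid internal standard were incubated. 5 µL aliquots taken at intervals were assayed against acid standard curves in methanol. Rates came from acid appearance or quaternary salt loss.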

[12] = Half life period was measured at 37 degree C in dog plasma from d[quant]/dt.; assay type: ADME, Canis lupus familiaris; summary of the method: as §4
[13] = Cholinergic potency was expressed in terms of relative activity vs acetylcholine; c = NA means no activity found at the doses used.; assay type: functional
[14] = species on record: Sus scrofa; assay: The hydrolytic kinetics expressed as Kobs was measured in […] at 37 degree C; assay type: ADME; conditions: pig
Summary of the method: (§5)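 Hog liver carboxylesterase (EC 3.1.1.1), 2.4 units, with substrate at 5.6×10^-3 mol L-1 in 0.5 M potassium phosphate pH 7.4 containing gentisate internal standard, 37 °C. Rate was taken from acid formation.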

[15] = species on record: Sus scrofa; assay: Half life period was measured at 37 degree C in […] from d[acid]/dt.; assay type: ADME; conditions: pig, in vitro; in the assay text read “esterase” for “plasma”; summary of the method: as §5
[16] = species on record: Felis catus; assay: acetylcholine antagonist effect of compound on cat blood pressure at concentration 5.7*10e-7 in 3 min; assay type: functional
Summary of the method: (§6)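 Adult cats under ip α-chloralose (80 mg/kg) plus pentobarbitone (6 mg/kg), bilaterally vagotomized and artificially respired. Carotid blood pressure was recorded. An iv acetylcholine dose giving 70–80% of maximal vasodepressor response was used. After iv test drug, acetylcholine responses were checked at 1 min and then every 2–3 min and expressed as % of control. Doses were given in mol/kg, escalating after recovery.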

[17] = species on record: Felis catus; assay: acetylcholine antagonist effect of compound on cat blood pressure at concentration 5.4*10e-8 in 2 min
[18] = species on record: Felis catus; assay: acetylcholine antagonist effect of compound on cat blood pressure at concentration 5.7*10e-7 in 6 min; assay type: functional; summary of the method: as §6
[19] = tested on: Felis catus; assay: acetylcholine antagonist effect of compound on cat blood pressure at concentration 5.7*10e-8 mol/kg in 1 min; assay type: functional; summary of the method: as §6
[20] = species on record: Felis catus; assay: acetylcholine antagonist effect of compound on cat blood pressure at concentration 5.7*10e-7 in 9 min; assay type: functional; summary of the method: as §6
[21] = species on record: Felis catus; assay: acetylcholine antagonist effect of compound on cat blood pressure at concentration 5.7*10e-7 in 12 min; assay type: functional; summary of the method: as §6
[22] = species on record: Felis catus; assay: acetylcholine antagonist effect of compound on cat blood pressure at concentration 5.7*10e-7 in 18 min; assay type: functional; summary of the method: as §6
[23] = species on record: Felis catus; assay: acetylcholine antagonist effect of compound on cat blood pressure at concentration 5.7*10e-8 in 8 min; assay type: functional
Summary of the method: (§7)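 Adult cats anesthetized ip with α-chloralose (80 mg/kg) plus sodium pentobarbitone (6 mg/kg), bilaterally vagotomized, artificially respired. Carotid arterial pressure recorded. Drugs given iv via brachial vein. Acetylcholine dose giving 70-80% of maximal vasodepressor response used throughout. Test drug injected, acetylcholine response checked 1 min later, then every ~2-3 min. Value is % of control vasodepressor response to acetylcholine.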

[24] = species on record: Felis catus; assay: acetylcholine antagonist effect of compound on cat blood pressure at concentration 5.7*10e-8 in 6 min; assay type: functional; summary of the method: as §7
[25] = species on record: Felis catus; assay: acetylcholine antagonist effect of compound on cat blood pressure at concentration 5.7*10e-7 in 15 min; assay type: functional; summary of the method: as §6
[26] = species on record: Felis catus; assay: acetylcholine antagonist effect of compound on cat blood pressure at concentration 5.7*10e-7 in 1 min; assay type: functional; summary of the method: as §6
[27] = species on record: Felis catus; assay: acetylcholine antagonist effect of compound on cat blood pressure at concentration 5.7*10e-7 in 24 min; assay type: functional; summary of the method: as §6
[28] = species on record: Felis catus; assay: acetylcholine antagonist effect of compound on cat blood pressure at concentration 5.7*10e-8 in 4 min; assay type: functional; summary of the method: as §7
[29] = species on record: Felis catus; assay: acetylcholine antagonist effect of compound on cat blood pressure at concentration 5.7*10e-8 in 10 min; assay type: functional; summary of the method: as §6
[30] = species on record: Felis catus; assay: acetylcholine antagonist effect of compound on cat blood pressure at concentration 5.7*10e-7 in 21 min; assay type: functional; summary of the method: as §6
[31] = species on record: Felis catus; assay: acetylcholine antagonist effect of compound on cat blood pressure at concentration 5.7*10e-7 in 22 min; assay type: functional; summary of the method: as §6
[32] = species on record: Felis catus; assay: acetylcholine antagonist effect of compound on cat blood pressure at concentration 5.7*10e-8 in 9 min; assay type: functional; summary of the method: as §7
[33] = species on record: Felis catus; assay: acetylcholine antagonist effect of compound on cat blood pressure at concentration 5.7*10e-8 in 7 min; assay type: functional; summary of the method: as §7
[34] = species on record: Felis catus; assay: acetylcholine antagonist effect of compound on cat blood pressure at concentration 5.7*10e-7 in 37 min; assay type: functional; summary of the method: as §6
[35] = species on record: Felis catus; assay: acetylcholine antagonist effect of compound on cat blood pressure at concentration 5.7*10e-7 in 27 min; assay type: functional; summary of the method: as §6
[36] = species on record: Felis catus; assay: acetylcholine antagonist effect of compound on cat blood pressure at concentration 5.7*10e-8 in 3 min; assay type: functional; summary of the method: as §6
[37] = species on record: Felis catus; assay: acetylcholine antagonist effect of compound on cat blood pressure at concentration 5.7*10e-8 in 5 min; assay type: functional; summary of the method: as §7
[38] = species on record: Felis catus; assay: acetylcholine antagonist effect of compound on cat blood pressure at concentration 5.7*10e-7 in 31 min; assay type: functional; summary of the method: as §6
[39] = species on record: Cavia porcellus; assay: Anticholinergic activity was measured by the guinea pig ileum test; assay type: functional; conditions: read-out: pA2 (converted); summary of the method: as §1

Q: With C[N+]1(COC(=O)C2(c3ccccc3)CCCC2)CCCC1.[Cl-] as the compound, how does the Kb [1] read?
A: 0.0501 µM

Q: And the K obs [2]?
A: 0.000181 min⁻¹

Q: What about the half-life [3] of the same compound?
A: 64 h

Q: And the pA2 [4]?
A: No activity

Q: For C[N+]1(C2OC(=O)c3ccccc32)CCCC1 (configuration not stated), which Activity [5] is on record?
A: No activity

Q: What about the pA2 [6] of the same compound?
A: No activity

Q: For CCC(C(=O)OC[n+]1ccn(C)c1)c1ccccc1.[Cl-] (configuration not stated), which Kb [1] is on record?
A: 1.26 µM

Q: And the half-life [7]?
A: 6 h

Q: And the Kb [8]?
A: 1.26 µM

Q: And the half-life [3]?
A: 5.7 h

Q: What does the source list for CC[N+](CC)(COC(=O)C(C)(C)C)CC(=O)Nc1c(C)cccc1C?
A: pA2 [9]: No activity; Activity [10]: 1

Q: With C[N+]1(COC(=O)C2(c3ccccc3)CC2)CCCC1.[Cl-] as the compound, how does the Kb [1] read?
A: 1.58 µM

Q: And the K obs [2]?
A: 0.00068 min⁻¹

Q: What about the half-life [3] of the same compound?
A: 17 h

Q: And the pA2 [4]?
A: No activity

Q: Which results are given for CC1CCC[N+]1(C)COC(=O)C1(c2ccccc2)CC1.[Cl-] (configuration not stated)?
A: Kb [1]: 0.251 µM; K obs [2]: 0.00055 min⁻¹; Kb [8]: 0.575 µM; half-life [3]: 21 h

Q: What does the source list for CC[N+](CC)(CC)COC(=O)C(c1ccccc1)C1CCCC1 (configuration not stated) [listing 1 of 2 here]?
A: Kb [1]: 0.00316 µM; Kb [8]: 0.0501 µM

Q: Which results are given for CC(=O)OC1C[N+]2(COC(=O)C(c3ccccc3)C3CCCC3)CCC1CC2.[Cl-] (configuration not stated)?
A: pA2 [1]: 8.6; pA2 [8]: 5.7

Q: Which K obs [11] does the source give for C[N+]1(COC(=O)Cc2ccccc2)CCOCC1.[Cl-] here?
A: 1.73 min⁻¹

Q: What about the half-life [3] of the same compound?
A: 8 h

Q: What about the half-life [12] of the same compound?
A: 4 h

Q: What does the source list for CC[N+](CC)(CC)COC(=O)C(c1ccccc1)C1CCCC1 (configuration not stated) [listing 2 of 2 here]?
A: Activity [13]: No activity; pA2 [4]: No activity

Q: With CCC(C(=O)OC[N+](CC)(CC)CC)c1ccccc1.[Cl-] (configuration not stated) as the compound, how does the K obs [14] read?
A: 0.00542 min⁻¹

Q: And the Kb [1]?
A: 0.251 µM

Q: And the half-life [7]?
A: 2.5 h

Q: And the T1/2 [15]?
A: 2.1 h

Q: What about the K obs [11] of the same compound?
A: 0.00815 min⁻¹

Q: What about the Kb [8] of the same compound?
A: 0.316 µM

Q: What about the half-life [3] of the same compound?
A: 2.6 h

Q: And the half-life [12]?
A: 1.4 h

Q: With CC[N+](CC)(CC)COC(=O)C(c1ccccc1)C1CCCCC1.[Cl-] (configuration not stated) as the compound, how does the Response [16] read?
A: 0%

Q: And the Kb [1]?
A: 0.00251 µM

Q: And the Response [17]?
A: 0%

Q: What about the Response [18] of the same compound?
A: 0%

Q: What about the Response [19] of the same compound?
A: 0%

Q: And the Response [20]?
A: 0%

Q: What about the Response [21] of the same compound?
A: 43%

Q: What about the Response [22] of the same compound?
A: 78%

Q: And the Kb [8]?
A: 2 µM

Q: What about the Response [23] of the same compound?
A: 83%

Q: What about the Response [24] of the same compound?
A: 67%

Q: And the Response [25]?
A: 60%

Q: And the Response [26]?
A: 0%

Q: And the Response [27]?
A: 100%

Q: What about the Response [28] of the same compound?
A: 50%

Q: And the Response [29]?
A: 100%

Q: And the Response [30]?
A: 93%

Q: Which Response [31] does the source give for CC[N+](CC)(CC)COC(=O)C(c1ccccc1)C1CCCC1.[Cl-] (configuration not stated) here?
A: 65%

Q: And the Response [32]?
A: 100%

Q: And the Response [16]?
A: 0%

Q: And the Response [33]?
A: 82%

Q: And the K obs [2]?
A: 0.000361 min⁻¹

Q: And the Response [34]?
A: 100%

Q: And the Response [18]?
A: 0%

Q: What about the Response [35] of the same compound?
A: 73%

Q: What about the Response [36] of the same compound?
A: 18%

Q: And the Response [19]?
A: 0%

Q: And the Response [37]?
A: 55%

Q: And the Response [21]?
A: 18%

Q: And the Response [22]?
A: 55%

Q: And the Response [38]?
A: 95%

Q: And the half-life [3]?
A: 32 h

Q: And the Response [25]?
A: 36%

Q: What about the Response [26] of the same compound?
A: 0%

Q: And the Kb [39]?
A: 0.00794 µM
